Screening data deposited in PubChem BioAssay by Broad Institute.
CAL PDZ FP-1: untagged CAL PDZ binding inhibitors, primary screen, biochemical, fluorescence polarization, HTS; 300,000 compounds, 0.92% hits; inhibition, % at 24.9 µM; Golgi-associated PDZ and coiled-coil motif-containing protein (Homo sapiens), Q9HD26; purified CAL PDZ, TMR-peptide fluorescence polarization, 1 h;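 active means mean inhibition of at least 30% with at least half of replicates also reaching 30%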
LANA DNA inh: inhibitors of KSHV C-LANA binding to DNA, primary screen, biochemical, fluorescence polarization, FAM-LBS DNA, MBP-C-LANA, single point. inhibition, % at 9 µM. 340,000 compounds, 0.078% hits. AID 504423, 2011;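 active means highest replicate inhibition at or above 60% at 9 µM, even if other replicates fall short; inactive means all replicates below 60% inhibition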
Keap1 Nrf2 FP: Keap1-Nrf2 protein-protein interaction inhibitors, primary screen, biochemical, fluorescence polarization, single point | AID 504523, 2011 | Keap1 Kelch-Nrf2 peptide fluorescence polarization, 1536-well | 340,000 compounds, 0.15% hits | inhibition, % at 9.4 µM; in the data active means inhibition above about 12%;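 further: human Keap1 Kelch domain with fluorescein labeled Nrf2 9mer peptide probe; higher means more block of Keap1 binding to Nrf2 peptide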
Target sequence (Q14145 whole entry, looked up, the tested form may be a part): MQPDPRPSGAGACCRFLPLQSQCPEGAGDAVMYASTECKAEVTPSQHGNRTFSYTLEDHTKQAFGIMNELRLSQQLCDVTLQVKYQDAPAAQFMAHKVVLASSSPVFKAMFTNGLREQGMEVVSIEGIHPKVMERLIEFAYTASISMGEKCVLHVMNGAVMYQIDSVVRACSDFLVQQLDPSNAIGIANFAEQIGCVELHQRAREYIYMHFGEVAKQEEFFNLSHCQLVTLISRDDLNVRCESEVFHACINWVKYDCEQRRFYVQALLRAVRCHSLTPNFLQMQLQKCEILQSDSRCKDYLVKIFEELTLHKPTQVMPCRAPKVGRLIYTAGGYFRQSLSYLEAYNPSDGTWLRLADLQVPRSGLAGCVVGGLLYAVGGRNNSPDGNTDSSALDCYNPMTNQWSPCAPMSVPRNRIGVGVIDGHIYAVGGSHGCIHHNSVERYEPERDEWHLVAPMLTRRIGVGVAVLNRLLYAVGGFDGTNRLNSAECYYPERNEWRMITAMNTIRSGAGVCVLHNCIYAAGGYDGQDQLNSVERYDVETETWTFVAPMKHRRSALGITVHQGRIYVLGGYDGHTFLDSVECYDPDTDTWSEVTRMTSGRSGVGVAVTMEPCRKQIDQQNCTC
LANA-H2B inh: blockers of LANA interaction with H2A/H2B – biochemical, FP readout, HTS, primary screen. Protein LANA1 (Human herpesvirus 8 type P (isolate GK18)), Q9QR71. cell-free LANA-H2A/H2B peptide, fluorescence polarization. inhibition, % (test concentration not listed). 320,000 compounds, 0.6% hits; in the data active means inhibition mostly above about 10%, no sharp cut-off; inactive means mostly below about 6.7%
CAL PDZ FP-2: CAL PDZ peptide-binding inhibitors, primary screen, biochemical, fluorescence polarization, Cer-tagged CAL PDZ, HTS; purified CAL PDZ, TMR-peptide fluorescence polarization, 1 h; Golgi-associated PDZ and coiled-coil motif-containing protein (Homo sapiens), Q9HD26; 330,000 compounds, 0.02% hits; AID 504414, 2011; inhibition, % at 20 µM;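 active means highest replicate inhibition of at least 40%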
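Control set: unlabelled peptide and DMSO controls / Material: purified CerCALP PDZ construct / Timing: 1 h incubation at room temperature before polarization reading / Doses: 20 µM, one dose / Detection: fluorescence polarization (mP)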
CaV13 FRET inh: Primary screen for inhibitors of IQ motif and Ca2+-dependent inactivation inhibitor domain binding in CACNA1D, Förster resonance energy transfer in living cells, …. HEK cells, CFP/YFP FRET ICDI-IQ, plate reader, 10 min; percent FRET-ratio fall versus neutral wells. inhibition, % at 12.3 µM. 340,000 compounds, 0.098% hits;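 active means mean replicate inhibition of at least 30% and at least 1% of replicates passing that level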
Of the large screens only hits and unclear results are named; the others gave an inactive call. A selection: hits, their analogues and other compounds. The true share with any hit is near 1.5%.

Cc1cc(=O)[nH]c(N)n1	LANA-H2B inh 13.4
Cc1ccsc1/C=C(\C(=O)c1ccc(OC(C)C)cc1)c1nc2ccccc2o1	LANA-H2B inh 11
Cc1ccccc1C(=O)Nc1ccc2c(C#N)c3nc4ccccc4nc3n2c1	LANA-H2B inh 27.8
COc1ccc(-c2nnn(CC(=O)N(CCN3CCOCC3)C(C(=O)NC3CCCCC3)c3ccco3)n2)cc1 (centres undefined)	none
O=C1NC(c2ccc(Cl)c([N+](=O)[O-])c2)Nc2ccccc21 (centres undefined)	none
O=C(NCc1cccnc1)OC1CC2CC1[C@H]1CCCCN1C2=O (some centres undefined)	none (no result: CAL PDZ FP-1, LANA DNA inh, Keap1 Nrf2 FP, LANA-H2B inh, CAL PDZ FP-2)
Cc1cccc(N2CCN(C(=O)Cc3ccccc3[N+](=O)[O-])CC2)c1C	LANA-H2B inh 21
C=CCn1c(SC2CCOC2=O)nc2sc(C)c(C)c2c1=O (centres undefined)	CAL PDZ FP-1 49 (no result: CAL PDZ FP-2)
Cc1oc2c(cc(NS(=O)(=O)c3ccc4c5c(cccc35)C(=O)N4)c3ccccc32)c1C(=O)OC(C)C	none
CC(=O)c1c(C)[nH]c(C(=O)COC(=O)c2c(-c3ccccc3)noc2C)c1C	CAL PDZ FP-1 64
CCOC(=O)C(c1ccccc1)C(Nc1ccc(F)cc1)c1ccccn1 (centres undefined)	LANA-H2B inh 20.6
CSc1ccc(NC(=O)C2(C)CCN2C(=O)c2sccc2C)cc1 (centres undefined)	none (no result: CAL PDZ FP-1, LANA DNA inh, Keap1 Nrf2 FP, LANA-H2B inh, CAL PDZ FP-2)
O=C(COc1ccc(Cl)cc1Cl)Nc1ccc(CN2CCOCC2)cc1	CAL PDZ FP-1 83.9
CCC1(c2ccccc2)NC(=O)N(CC(=O)Nc2ccc3c(c2)CCC3)C1=O (centres undefined)	none (no result: CAL PDZ FP-1, LANA DNA inh, Keap1 Nrf2 FP, LANA-H2B inh, CAL PDZ FP-2)
COC(=O)C1=C(C)N(C)C(=NCc2cc(OC)c(OC)c(OC)c2)NC1c1cccc(C(F)(F)F)c1 (centres undefined)	none (no result: CAL PDZ FP-1, LANA DNA inh, Keap1 Nrf2 FP, LANA-H2B inh, CAL PDZ FP-2)
COc1cccc(Oc2ccc(C(F)(F)F)cc2NC(=O)C2=COCCO2)c1	none (no result: CAL PDZ FP-1)
CCOc1cc(OCC)cc(C(=O)N2CCC[C@@H]2C(=O)N2CCC[C@@H]2C(=O)NCc2cccc(OC)c2)c1	none (no result: CAL PDZ FP-1, LANA DNA inh, Keap1 Nrf2 FP, LANA-H2B inh, CAL PDZ FP-2)
Cc1ccc(N/N=C(\C#N)C(=N)N2CCCCCC2)cc1	CAL PDZ FP-1 30
CSC(=NC#N)N1CCN(c2ccccn2)CC1	LANA-H2B inh 30
CCc1cc2c(nc1CC)CCCN2Cc1ccccc1C(F)(F)F	none (no result: CAL PDZ FP-1, LANA DNA inh, Keap1 Nrf2 FP, LANA-H2B inh, CAL PDZ FP-2)
O=C(/C=C/c1ccc(F)cc1)N1CC[C@@]2(O)CCCC[C@H]2C1	LANA-H2B inh 4.7 (no result: CAL PDZ FP-1)
CC(C)CC(CO)NS(=O)(=O)c1cccc(Cl)c1F (centres undefined)	none (no result: LANA-H2B inh)
O=C(O[C@@H]1OC2COC(=O)c3cc(O)c(O)c(O)c3-c3c(cc(O)c(O)c3O)C(=O)O[C@@H]([C@H]1O)[C@@H]2O)c1cc(O)c(O)c(O)c1	LANA DNA inh 120.8 (no result: Keap1 Nrf2 FP, CaV13 FRET inh)
CN(C)CCNc1ccc(CO)c2sc3ccc(O)cc3c(=O)c12	none (no result: LANA-H2B inh)
Cc1nc(NC(=O)C2CC2)sc1C(=O)Nc1ccccc1	none (no result: CAL PDZ FP-1)
COC(=O)C1C(O)=C(C=Nc2cccc3ccccc23)C(=O)CC1(C)C (centres undefined)	CAL PDZ FP-1 59.6
CCOC(=O)c1cnc2ccccc2c1NCCO	LANA-H2B inh 16.0 (no result: CaV13 FRET inh)
C[C@@H]1COc2cc(N3CCCCC3)ccc2S(=O)(=O)N1	none (no result: CAL PDZ FP-1, LANA DNA inh, Keap1 Nrf2 FP, LANA-H2B inh, CAL PDZ FP-2)
COc1ccccc1NC(=O)CNC(c1ccccc1)c1ccccc1	CAL PDZ FP-1 33
COCCC1CCCCN1C(=O)c1cc(COc2ccc(C)nc2)on1 (centres undefined)	LANA-H2B inh 45
Cc1ccc(C)n1-c1ccc(C#N)cn1	none (no result: LANA-H2B inh)
O=C(OCC(=O)N1CCCC1)c1cncc(Br)c1	none (no result: CAL PDZ FP-2)
COc1ccccc1CNc1ccc2nnc(CCNC(=O)c3ccccc3)n2n1	CAL PDZ FP-1 54
COc1cc(C(=O)NC(c2ccccc2)c2ccccc2)cc(OC)c1OC	CAL PDZ FP-1 51
O=[N+]([O-])c1cc(-c2ccccc2)cc([N+](=O)[O-])c1O	none (no result: LANA-H2B inh)
C=CC[C@H](CC(=O)N(CCO)Cc1ccccc1)C(=O)NC[C@@H](OC(=O)[C@@H](CC=C)Cc1ccc(F)cc1)c1ccccc1	none
Cn1nnnc1SCC(=O)NCc1cccs1	CAL PDZ FP-1 53
NS(=O)(=O)c1ccc(OCCCN2CCC(C(O)(c3ccccc3)c3ccccc3)CC2)cc1	none (no result: CAL PDZ FP-1, LANA DNA inh, Keap1 Nrf2 FP, LANA-H2B inh, CAL PDZ FP-2)
C=CCC[C@H](Cc1ccc(F)cc1)C(=O)O[C@H](CNC(=O)[C@@H](CC=C)CC(=O)N(CCO)Cc1ccccc1)c1ccccc1	LANA-H2B inh 71
Cc1cccc(Oc2ccccc2NC(=O)C2=COCCO2)c1	LANA-H2B inh active (no result: CAL PDZ FP-1)
CCC/C(=N/NC(=O)c1cccc(Cl)c1)c1ccccc1	LANA-H2B inh 14
Cc1c(C(=O)Nc2ccccc2)cn2c(nc3ccccc32)c1C#N	none
CC(C)(C)OC(=O)N1CCC(NC(=O)c2[nH]cnc2C(=O)Nc2cccc(Cl)c2)CC1	CAL PDZ FP-1 45.3
O=C(N/N=C/c1ccc(F)cc1)c1c(O)c2ccccc2[nH]c1=O	none
O=C(COC(=O)c1cccs1)Nc1cccc(S(=O)(=O)NC2=NCCCCC2)c1	none
CCc1nnc(NS(=O)(=O)c2ccc(N3C(=O)c4ccccc4C3=O)cc2)s1	CAL PDZ FP-1 84.4
Cc1ccc(N(CC(=O)NCCSc2ccccn2)S(=O)(=O)c2ccc(F)cc2)cc1	none
O=C1C(=Cc2cccn2-c2ccccc2)C(=O)c2ccccc21	LANA-H2B inh 127.0 (no result: CAL PDZ FP-1)
Cc1cc(Cl)ccc1NNC(=O)c1cccs1	none
C[C@@H]1CN([C@@H](C)CO)C(=O)c2cccc(NS(C)(=O)=O)c2O[C@H]1CN(C)CC1CCCCC1	none
COc1cc(C(=O)NC(=S)Nc2ccc(Cl)c(C(=O)O)c2)cc(OC)c1OC	CAL PDZ FP-1 40 (no result: CAL PDZ FP-2)
COc1ccc(CN2CCN(Cc3ccc4cc(F)ccc4n3)CC2CCO)c(C)c1C (centres undefined)	none
CC1CN(CCOc2ccc([N+](=O)[O-])cc2)CC(C)O1 (centres undefined)	none
CCOC(=O)c1ccc2[nH]c3c(c2c1)CCCCC3=O	CAL PDZ FP-1 37.4
